The full list was thinned out, with hits kept by preference.
INS-1E rescue: protection of INS-1E cells from cytokine death, primary screen, ATP luminescence, single point; INS-1E cytokine-induced death, 48 h; normalised: neutral wells 0, positive control 100; protection from cytokine-induced ATP loss, % at 10 µM; 20,000 tested, 0.1% active; AID 488910, 2010;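 active = mean replicate protection from cytokine-induced ATP loss at least 50% and at least 75% of replicates each reaching 50%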
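Assay system: INS-1E rat cells / Quantity: 8000 cells per well / Medium: RPMI without phenol red, 5% FBS / Probe or stimulus: three-cytokine cocktail (IFN-γ, TNF-α, IL-1β) / Dosing: one compound concentration, pin transfer / Timing: 48 h co-treatment, 10 min post-lysis read / Technique: CellTiter-Glo luminescence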
A1 apoptosis 2: A1 inhibitors via caspase activation, primary screen, cell-based, luminescence, HTS, two replicates. 24,000 tested, under 10 active. MEF A1-2A-BIM cells, caspase-Glo luminescence, 3 h; percent of clofoctol response, DMSO zero. caspase activation, % (no concentration beside the values). AID 2465, 2010; in the data active = caspase activation above about 5.9%
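System: mouse embryonic fibroblasts co-expressing A1 and BIM (A1-2A-BIM), primed for A1 dependence; amount: 2500 cells/well; doses: 50 nL pinned compound; schedule: cells settled overnight, compound exposure 3 h at 37 °C, 5% CO2; detection: Caspase-Glo 3/7 luminescence, 1 h at room temperature; read-out: Caspase-3/7 activation, seen as rise in luminescence signal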
T cruzi HTS: inhibitors of intracellular Trypanosoma cruzi, primary screen, cell-based, plate reader, single point, set 2; 22,000 tested, 4.9% active; intracellular Trypanosoma cruzi in host cells; activity score (inhibition), % at 5.01 µM; in the data active = activity score above about 55%;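 also: parasites and compound incubated about four days before reading; 0% = median of neutral control wells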
* = called active by the depositor.

What do the screens show for `C[C@H]1CN([C@@H](C)CO)C(=O)c2cccc(NS(=O)(=O)c3ccccc3)c2O[C@@H]1CN(C)Cc1ccc(Oc2ccccc2)cc1`?
INS-1E rescue: -4; A1 apoptosis 2: -1; T cruzi HTS: 13

What do the screens show for `Cc1noc(C)c1S(=O)(=O)Nc1ccc2c(c1)CC(=O)N([C@@H](C)CO)C[C@@H](C)[C@@H](CN(C)Cc1ccc(Cl)c(Cl)c1)O2`?
INS-1E rescue: -9; T cruzi HTS: 61*

What do the screens show for `C[C@@H]1CN([C@@H](C)CO)C(=O)Cc2cc(NC(=O)C3CC3)ccc2O[C@H]1CN(C)Cc1ccc(-c2ccccc2)cc1`?
A1 apoptosis 2: 0

What do the screens show for `COc1ccc(COC[C@@]23Oc4ccccc4[C@@H](NC(=O)N2C)[C@H]3CO)cc1`?
A1 apoptosis 2: 0

What do the screens show for `C[C@@H]1CN([C@H](C)CO)C(=O)c2cccc(NC(=O)c3cnccn3)c2O[C@H]1CN(C)Cc1ccc(Oc2ccccc2)cc1`?
INS-1E rescue: -22; T cruzi HTS: 33

How did O=C1c2ccccc2[C@](Cc2ccccc2I)(C(=O)O)[C@H](c2ccc(CO)cc2)N1C1CCCCC1 do in these assays?
A1 apoptosis 2: 0

What do the screens show for `C[C@H]1CN([C@@H](C)CO)C(=O)Cc2cc(NC(=O)c3ccncc3)ccc2O[C@H]1CN(C)Cc1ccc(-c2ccccc2)cc1`?
INS-1E rescue: -9; T cruzi HTS: 78*

What do the screens show for `COc1ccc(S(=O)(=O)Nc2ccc3c(c2)CC(=O)N([C@@H](C)CO)C[C@@H](C)[C@@H](CN(C)S(=O)(=O)c2ccc(C)cc2)O3)cc1`?
INS-1E rescue: 7; T cruzi HTS: 63*

Results for C[C@H]1CN([C@@H](C)CO)C(=O)Cc2cc(NC(=O)Nc3ccc(C(F)(F)F)cc3)ccc2O[C@@H]1CN(C)Cc1ccc(C(F)(F)F)cc1 ?
INS-1E rescue: -81; A1 apoptosis 2: 0; T cruzi HTS: 69*

What do the screens show for `C[C@H]1CN([C@@H](C)CO)C(=O)Cc2cc(NS(=O)(=O)c3cn(C)cn3)ccc2O[C@H]1CN(C)CC1CCCCC1`?
INS-1E rescue: -2; A1 apoptosis 2: 0; T cruzi HTS: -23

Results for C[C@H](CO)N1C[C@H](C)[C@H](CN(C)Cc2ccc(Cl)c(Cl)c2)Oc2ccc(NS(=O)(=O)c3ccc(F)cc3)cc2CC1=O ?
INS-1E rescue: 0; T cruzi HTS: 57*

Results for C[C@@H]1CN([C@@H](C)CO)C(=O)Cc2cc(NC(=O)CCC(F)(F)F)ccc2O[C@H]1CN(C)C(=O)Nc1cccc2ccccc12 ?
A1 apoptosis 2: 0

How did CCCN(C)C[C@H]1OCCCC[C@H](C)Oc2ccc(NS(=O)(=O)c3ccc(F)cc3)cc2C(=O)N([C@@H](C)CO)C[C@@H]1C do in these assays?
A1 apoptosis 2: -1

What do the screens show for `C[C@H]1CN([C@@H](C)CO)C(=O)Cc2cc(NC(=O)Nc3ccc4c(c3)OCO4)ccc2O[C@H]1CN(C)Cc1ccc(Cl)c(Cl)c1`?
INS-1E rescue: -6; T cruzi HTS: 63*

How did C[C@@H]1CCCCO[C@H](CN(C)Cc2ccc(C(=O)Nc3ccccc3N)cc2)[C@@H](C)CN([C@H](C)CO)C(=O)c2cc(NS(=O)(=O)c3ccccc3)ccc2O1 do in these assays?
A1 apoptosis 2: -1

What do the screens show for `C[C@H]1CN([C@@H](C)CO)C(=O)c2cccc(NC(=O)c3ccncc3)c2O[C@H]1CN(C)Cc1ccncc1`?
INS-1E rescue: 11; T cruzi HTS: -18

Results for C[C@@H]1CN([C@H](C)CO)C(=O)c2cccc(NC(=O)Nc3ccc(C(F)(F)F)cc3)c2O[C@H]1CN(C)Cc1ccc(Oc2ccccc2)cc1 ?
INS-1E rescue: -4; A1 apoptosis 2: -1; T cruzi HTS: 42

How did COc1ccc(S(=O)(=O)N[C@@H]2CCCN(Cc3cccc(OCCO)c3)C2)cc1 do in these assays?
A1 apoptosis 2: 0

What do the screens show for `NC(=O)[C@@H]1[C@H]2C(=O)O[C@H](c3ccccc3)[C@H](c3ccccc3)N2[C@H](c2ccccc2OCCO)[C@@]12C(=O)Nc1ccc(C#CC3(O)CCCCCC3)cc12`?
A1 apoptosis 2: 0

Results for Cc1noc(C)c1S(=O)(=O)N(C)C[C@H]1Oc2ccc(NC(=O)Nc3ccc(C(F)(F)F)cc3)cc2CC(=O)N([C@@H](C)CO)C[C@H]1C ?
INS-1E rescue: 1; A1 apoptosis 2: -1; T cruzi HTS: 66*

What do the screens show for `C[C@H]1CN([C@@H](C)CO)C(=O)c2cccc(NC(=O)Nc3ccc4c(c3)OCO4)c2O[C@@H]1CN(C)CC1CC1`?
INS-1E rescue: -11; A1 apoptosis 2: 0; T cruzi HTS: 4

Results for C[C@@H]1CCCCO[C@@H](CN(C)Cc2ccccc2)[C@@H](C)CN([C@H](C)CO)C(=O)c2cc(NC(=O)Nc3ccc(F)cc3)ccc2O1 ?
INS-1E rescue: -13; T cruzi HTS: 62*

Results for C[C@@H]1CCCCO[C@H](CN(C)C(=O)Cc2ccccc2)[C@H](C)CN([C@H](C)CO)C(=O)c2cc(NS(=O)(=O)c3ccccc3)ccc2O1 ?
A1 apoptosis 2: 2

How did C[C@@H]1CN([C@@H](C)CO)C(=O)c2cccc(NS(=O)(=O)c3ccc(Cl)cc3)c2O[C@@H]1CN(C)Cc1ccc(Oc2ccccc2)cc1 do in these assays?
INS-1E rescue: -87; A1 apoptosis 2: 0; T cruzi HTS: 67*

What do the screens show for `C[C@H]1CN([C@@H](C)CO)C(=O)c2cccc(NC(=O)Nc3ccccc3)c2O[C@@H]1CN(C)Cc1ccc(Cl)c(Cl)c1`?
INS-1E rescue: -13; A1 apoptosis 2: -1; T cruzi HTS: 9

What do the screens show for `C[C@@H]1CN([C@H](C)CO)C(=O)c2cc(NS(=O)(=O)c3cccs3)ccc2O[C@H]1CN(C)S(=O)(=O)c1ccc(F)cc1`?
T cruzi HTS: -7

How did O=C(CCCCC(=O)N/N=C/c1ccc(O)cc1Br)NO do in these assays?
A1 apoptosis 2: -1

What do the screens show for `Cc1ccc(S(=O)(=O)Nc2ccc3c(c2)CC(=O)N([C@H](C)CO)C[C@H](C)[C@H](CN(C)S(=O)(=O)c2ccccc2)O3)cc1`?
INS-1E rescue: 5; A1 apoptosis 2: 0; T cruzi HTS: -7

How did C[C@H](CO)N1C[C@H](C)[C@@H](CN(C)Cc2ccc(Oc3ccccc3)cc2)Oc2c(NC(=O)NC3CCCCC3)cccc2C1=O do in these assays?
INS-1E rescue: -16; T cruzi HTS: 70*

What do the screens show for `C[C@@H]1CCCCO[C@H](CN(C)C(=O)NC2CCCCC2)[C@H](C)CN([C@@H](C)CO)C(=O)c2cc(NC(=O)Nc3ccc(C(F)(F)F)cc3)ccc2O1`?
A1 apoptosis 2: 1

Results for C[C@H]1CN([C@@H](C)CO)C(=O)c2cccc(NC(=O)C3CCCCC3)c2O[C@@H]1CN(C)Cc1ccc(Oc2ccccc2)cc1 ?
INS-1E rescue: -36; T cruzi HTS: 67*

Compound activity deposited in PubChem by Broad Institute.
